Each block holds one molecule with its values, some of them ahead of it. The source made the active and inactive calls. The rule behind the calls is not given here.
Assays:
Assay type in all cases: cell-based
[1] = biological target: Carbonic anhydrase 2 (Homo sapiens) (UniProt P00918); assay: Induction of in carbonic anhydrase-2 HEK293 cells assessed as degradation of carbonic anhydrase-2 at 5 uM measured after 24 hrs by Western blot analysis
Outline: (§1)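 HEK293 cells (DMEM, 10% FBS, 37 °C, 5% CO2) plated at 2 × 10⁶/well, dosed in DMSO (0.5% final) 24 h before lysis at ~90% confluency. 30–50 μg lysate protein on SDS-PAGE, blotted with anti-hCAII and anti-β-actin, Cy5 secondary. hCAII/β-actin ratio normalized to DMSO wells, as % DMSO.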

[2] = biological target: T1, Protein cereblon/Carbonic anhydrase 2 (Homo sapiens, UniProt P00918+Q96SW2); assay: Protac activity at CRBN/CA-2 in HEK293 cells assessed as degradation of carbonic anhydrase-2 measured after 24 hrs by Western blot analysis; settings: dose <= 15.0 µM
Outline: (§2)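 Nine-point dose response, 5 pM to 15 μM, in HEK293 cells for 24 h before lysis, three biological replicates; Western blot with hCAII normalized to β-actin and DMSO vehicle. DC50 (95% CI) and DMax from least-squares sigmoidal fit of concentrations below the hook region; log(inhibitor) vs response, three-parameter fit.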

[3] = biological target: T1, Protein cereblon/Carbonic anhydrase 2; assay: Protac activity at CRBN/CA-2 in HEK293 cells assessed as degradation of carbonic anhydrase-2; outline: as §2
[4] = biological target: T1, Protein cereblon/Carbonic anhydrase 2; assay: Protac activity at CRBN/CA-2 in HEK293 cells assessed as degradation of carbonic anhydrase-2 at 15 uM measured after 24 hrs by Western blot analysis relative to control; outline: as §1
[5] = biological target: T1, Protein cereblon/Carbonic anhydrase 2; assay: Protac activity at CRBN/CA-2 in HEK293 cells assessed as degradation of carbonic anhydrase-2 at 50 pM measured after 24 hrs by Western blot analysis; outline: as §1
[6] = biological target: T1, Protein cereblon/Carbonic anhydrase 2; assay: Protac activity at CRBN/CA-2 in HEK293 cells assessed as degradation of carbonic anhydrase-2 at 50 nM by Western blot analysis; settings: time lower 0.0 hrs, time upper […]
Outline: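 HEK293 cells given 50 nM compound for 0–48 h time course; hCAII abundance by Western blot, hCAII/β-actin normalized to DMSO vehicle.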

[7] = biological target: T1, Protein cereblon/Carbonic anhydrase 2; assay: Protac activity at CRBN/CA-2 in HEK293 cells assessed as degradation of carbonic anhydrase-2 at 50 nM preincubated for 1 hr with acetazolamide followed by compound addition and measured after 6 hrs by Western blot analysis
[8] = biological target: T1, Protein cereblon/Carbonic anhydrase 2; assay: Protac activity at CRBN/CA-2 in HEK293 cells assessed as degradation of carbonic anhydrase-2 at 50 nM preincubated for 1 hr with lenalidomide followed by compound addition and measured after 6 hrs by Western blot analysis
[9] = biological target: T1, Protein cereblon/Carbonic anhydrase 2; assay: Protac activity at CRBN/CA-2 in HEK293 cells assessed as degradation of carbonic anhydrase-2 at 50 nM preincubated for 1 hr with MG-132 followed by compound addition and measured after 6 hrs by Western blot analysis
Outline: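 HEK293 cells pretreated 1 h with MG-132 at 1 μM, then 50 nM compound for 6 h; hCAII by Western blot, hCAII/β-actin relative to DMSO controls.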

SMILES: CS(=O)(=O)c1ccc(C(=O)NCCCOCCOCCOCCCNc2cccc3c2C(=O)N(C2CCC(=O)NC2=O)C3=O)cc1 (stereo not given)
Activity [1]: inactive

SMILES: CN1C(=O)CCC(N2C(=O)c3cccc(NCCCOCCOCCOCCCNC(=O)c4ccc(S(N)(=O)=O)cc4)c3C2=O)C1=O (stereo not given)
Activity [1]: inactive

SMILES: NS(=O)(=O)c1ccc(C(=O)NCCCCCCCCCCCCNc2cccc3c2C(=O)N(C2CCC(=O)NC2=O)C3=O)cc1 (stereo not given)
Activity [5]: Active
Activity [6]: Dose-Dependent Effect
Activity [7]: inactive
Activity [8]: inactive
Activity [9]: inactive

Continued, values first:

Activity [1]: inactive
SMILES: CN1C(=O)CCC(N2C(=O)c3cccc(NCCCOCCCCOCCCNC(=O)c4ccc(S(N)(=O)=O)cc4)c3C2=O)C1=O (stereo not given)

Activity [1]: inactive
SMILES: CS(=O)(=O)c1ccc(C(=O)NCCCOCCCCOCCCNc2cccc3c2C(=O)N(C2CCC(=O)NC2=O)C3=O)cc1 (stereo not given)

Activity [2]: Dose-Dependent Effect
EC50 [3]: 245 nM
Activity [4]: 100%
SMILES: NS(=O)(=O)c1ccc(C(=O)NCCCOCCOCCOCCCNc2cccc3c2C(=O)N(C2CCC(=O)NC2=O)C3=O)cc1 (stereo not given)

Activity [2]: Dose-Dependent Effect
EC50 [3]: 5 nM
Activity [4]: 100%
SMILES: NS(=O)(=O)c1ccc(C(=O)NCCCOCCCCOCCCNc2cccc3c2C(=O)N(C2CCC(=O)NC2=O)C3=O)cc1 (stereo not given)
